{"source": "ChEMBL document CHEMBL1157464", "about": "“1-[(3-Aryloxy-3-aryl)propyl]-1H-imidazoles, new imidazoles with potent activity against Candida albicans and dermatophytes. Synthesis, structure-activity relationship, and molecular modeling studies” (J Med Chem, 2008)", "key": {"[1]": {"system": "Candida albicans", "experiment": "Antifungal activity against Candida albicans ATCC 10261 at 35 degC after 48 to 96 hrs by broth microdilution test", "format": "functional", "settings": "for MFC: Candida albicans, ATCC 10261, read-out: MFC", "how_it_was_run": "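Minimal fungicidal concentration for Candida. […] MFC is the lowest concentration allowing fewer than two colonies (99% killing).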"}, "[2]": {"experiment": "Cytotoxicity against human K562 cells after assessed as reduction of cell viability 24 hrs by MTT assay", "format": "cell-based", "how_it_was_run": "(§1)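 U937 and K562 cells, from ATCC, plated at 5 × 10^4/mL in phenol-red-free RPMI-1640 with 20% FBS and penicillin/streptomycin. Compounds added 2 h later at 25–100 µg/mL, then 24 h at 37 °C. MTT at 1 mg/mL for 3 h, formazan dissolved in isopropanol with 0.1 N HCl, absorbance read at 570 nm. CC50 is the concentration reducing viability by 50% versus the drug-free control.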"}, "[3]": {"system": "Arthrodermataceae", "experiment": "Antifungal activity against dermatophytes at 28 degC after 48 to 96 hrs by broth microdilution test"}, "[4]": {"system": "Arthrodermataceae", "experiment": "Antifungal activity against dermatophytes at 28 degC after 5 days by broth microdilution test", "settings": "for MFC: Arthrodermataceae"}, "[5]": {"system": "Candida albicans", "experiment": "Antifungal activity against fluconazole-resistant Candida albicans isolated from oropharyngeal or vaginal disease patient after 48 hrs by broth microdilution test", "format": "functional"}, "[6]": {"experiment": "Therapeutic index, ratio of CC50 for human U937 cells to MIC90 for Candida albicans ATCC 10261", "format": "cell-based, U-937", "how_it_was_run": "(§2)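 Therapeutic index calculated as CC50 in the given cell line divided by MIC90.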"}, "[7]": {"experiment": "Therapeutic index, ratio of CC50 for human K562 cells to MIC90 for Candida albicans ATCC 10261", "format": "cell-based", "how_it_was_run": "as §2"}, "[8]": {"system": "Candida parapsilosis", "experiment": "Antifungal activity against Candida parapsilosis ATCC 22019 at 35 degC after 48 hrs by broth microdilution test", "format": "functional", "settings": "Lodderomyces parapsilosis, ATCC 22019, 48 h; for MFC: read-out: MFC; for MIC: read-out: MIC", "how_it_was_run": "(§3)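 Broth microdilution per NCCLS M27-A2. Stocks in 100% DMSO, diluted in RPMI 1640 with 0.165 M MOPS at pH 7.0; final range 0.25–128 µg/mL. Inoculum 1000–5000 cells/mL from SDA subcultures. […] C. parapsilosis ATCC22019 served as QC strain.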"}, "[9]": {"system": "Arthrodermataceae", "experiment": "Antifungal activity against dermatophytes at 28 degC after 7 days by broth microdilution test", "format": "functional", "settings": "168 h", "how_it_was_run": "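Ten clinical isolates (two M. canis, five M. gypseum, three T. mentagrophytes) tested by NCCLS M38-A broth microdilution in MOPS-buffered RPMI 1640, pH 7.0, over 0.25–128 µg/mL. Conidial/hyphal suspension from PDA slants (28 °C, 7 days) adjusted to 65–70% transmittance at OD530, then diluted 1:50.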"}, "[10]": {"system": "Candida albicans", "experiment": "Antifungal activity against fluconazole-sensitive Candida albicans Fe40 at 35 degC after 48 hrs by broth microdilution test", "format": "functional", "how_it_was_run": "as §3"}, "[11]": {"experiment": "Cytotoxicity against human U937 cells assessed as reduction of cell viability after 24 hrs by MTT assay", "format": "cell-based, U-937", "how_it_was_run": "as §1"}, "[12]": {"system": "Candida albicans", "experiment": "Antifungal activity against Candida albicans ATCC 10261 at 35 degC after 48 hrs by broth microdilution test", "format": "functional", "settings": "Candida albicans, ATCC 10261, 48 h; for MIC: read-out: MIC; for MIC50: read-out: MIC50; for MIC90: read-out: MIC90", "how_it_was_run": "as §3"}}, "data": [{"compound": "Cc1ccc(C(CCn2ccnc2)Oc2ccc(Cl)cc2)cc1", "note": "(stereo not given)", "values": [{"measurement": "MFC50", "setting": "[1]", "value": 8, "unit": "mg/L"}, {"measurement": "MFC90", "setting": "[1]", "value": 16, "unit": "mg/L"}, {"measurement": "MFC", "setting": "[1]", "value": 12, "unit": "mg/L"}, {"measurement": "CC50 at 24 h", "setting": "[2]", "value": 171, "unit": "µM"}, {"measurement": "MFC50", "setting": "[3]", "value": 32, "unit": "mg/L"}, {"measurement": "MFC90", "setting": "[4]", "value": 32, "unit": "mg/L"}, {"measurement": "MFC", "setting": "[4]", "value": 25.6, "unit": "mg/L"}, {"measurement": "MIC", "setting": "[5]", "value": 3.6, "unit": "mg/L"}, {"measurement": "selectivity ratio", "setting": "[6]", "value": 42}, {"measurement": "selectivity ratio", "setting": "[7]", "value": 42.8}, {"measurement": "MFC", "setting": "[8]", "value": 8, "unit": "mg/L"}, {"measurement": "MIC", "setting": "[8]", "value": 4, "unit": "mg/L"}, {"measurement": "MIC", "setting": "[9]", "value": 3.8, "unit": "mg/L"}, {"measurement": "MIC50", "setting": "[9]", "value": 4, "unit": "mg/L"}, {"measurement": "MIC90", "setting": "[9]", "value": 4, "unit": "mg/L"}, {"measurement": "MIC", "setting": "[10]", "value": 2, "unit": "mg/L"}, {"measurement": "CC50 at 24 h", "setting": "[11]", "value": 168, "unit": "µM"}, {"measurement": "MIC", "setting": "[12]", "value": 2.4, "unit": "mg/L"}, {"measurement": "MIC50", "setting": "[12]", "value": 2, "unit": "mg/L"}, {"measurement": "MIC90", "setting": "[12]", "value": 4, "unit": "mg/L"}]}, {"compound": "OC(Cn1cncn1)(Cn1cncn1)c1ccc(F)cc1F", "note": "[FLUCONAZOLE]", "values": [{"measurement": "MFC", "setting": "[1]", "value": "> 64", "unit": "mg/L"}, {"measurement": "CC50 at 24 h", "setting": "[2]", "value": 385, "unit": "µM"}, {"measurement": "MIC", "setting": "[5]", "value": 128, "unit": "mg/L"}, {"measurement": "selectivity ratio", "setting": "[6]", "value": 5.1}, {"measurement": "selectivity ratio", "setting": "[7]", "value": 6}, {"measurement": "MFC", "setting": "[8]", "value": 8, "unit": "mg/L"}, {"measurement": "MIC", "setting": "[8]", "value": 0.5, "unit": "mg/L"}, {"measurement": "MIC", "setting": "[10]", "value": 0.25, "unit": "mg/L"}, {"measurement": "CC50 at 24 h", "setting": "[11]", "value": 328, "unit": "µM"}, {"measurement": "MIC", "setting": "[12]", "value": 15.3, "unit": "mg/L"}, {"measurement": "MIC50", "setting": "[12]", "value": 2, "unit": "mg/L"}, {"measurement": "MIC90", "setting": "[12]", "value": 64, "unit": "mg/L"}]}, {"compound": "Cc1ccc(OC(CCCn2ccnc2)c2ccc(Cl)cc2)cc1", "note": "(stereo not given)", "values": [{"measurement": "MFC50", "setting": "[1]", "value": 4, "unit": "mg/L"}, {"measurement": "MFC90", "setting": "[1]", "value": 8, "unit": "mg/L"}, {"measurement": "MFC", "setting": "[1]", "value": 5.6, "unit": "mg/L"}, {"measurement": "CC50 at 24 h", "setting": "[2]", "value": 259, "unit": "µM"}, {"measurement": "selectivity ratio", "setting": "[6]", "value": 87.5}, {"measurement": "selectivity ratio", "setting": "[7]", "value": 64.8}, {"measurement": "MFC", "setting": "[8]", "value": 0.25, "unit": "mg/L"}, {"measurement": "MIC", "setting": "[8]", "value": 0.03, "unit": "mg/L"}, {"measurement": "CC50 at 24 h", "setting": "[11]", "value": 350, "unit": "µM"}, {"measurement": "MIC", "setting": "[12]", "value": 2.1, "unit": "mg/L"}, {"measurement": "MIC50", "setting": "[12]", "value": 2, "unit": "mg/L"}, {"measurement": "MIC90", "setting": "[12]", "value": 4, "unit": "mg/L"}]}, {"compound": "Fc1ccc(C(CCn2ccnc2)Oc2cc(Cl)cc(Cl)c2)cc1", "note": "(stereo not given)", "values": [{"measurement": "MFC50", "setting": "[1]", "value": 16, "unit": "mg/L"}, {"measurement": "MFC90", "setting": "[1]", "value": 16, "unit": "mg/L"}, {"measurement": "MFC", "setting": "[1]", "value": 11.7, "unit": "mg/L"}, {"measurement": "CC50 at 24 h", "setting": "[2]", "value": 98.1, "unit": "µM"}, {"measurement": "MFC50", "setting": "[3]", "value": 32, "unit": "mg/L"}, {"measurement": "MFC90", "setting": "[4]", "value": 32, "unit": "mg/L"}, {"measurement": "MFC", "setting": "[4]", "value": 28.5, "unit": "mg/L"}, {"measurement": "MIC", "setting": "[5]", "value": 12.8, "unit": "mg/L"}, {"measurement": "MFC", "setting": "[8]", "value": 4, "unit": "mg/L"}, {"measurement": "MIC", "setting": "[8]", "value": 1, "unit": "mg/L"}, {"measurement": "MIC", "setting": "[9]", "value": 16.2, "unit": "mg/L"}, {"measurement": "MIC50", "setting": "[9]", "value": 16, "unit": "mg/L"}, {"measurement": "MIC90", "setting": "[9]", "value": 16, "unit": "mg/L"}, {"measurement": "MIC", "setting": "[10]", "value": 8, "unit": "mg/L"}, {"measurement": "CC50 at 24 h", "setting": "[11]", "value": 160, "unit": "µM"}, {"measurement": "MIC", "setting": "[12]", "value": 8.8, "unit": "mg/L"}, {"measurement": "MIC50", "setting": "[12]", "value": 8, "unit": "mg/L"}, {"measurement": "MIC90", "setting": "[12]", "value": 16, "unit": "mg/L"}]}, {"compound": "Clc1ccc(COC(Cn2ccnc2)c2ccc(Cl)cc2Cl)cc1", "note": "(stereo not given) [ECONAZOLE]", "values": [{"measurement": "MFC50", "setting": "[1]", "value": 16, "unit": "mg/L"}, {"measurement": "MFC90", "setting": "[1]", "value": 32, "unit": "mg/L"}, {"measurement": "MFC", "setting": "[1]", "value": 15, "unit": "mg/L"}, {"measurement": "CC50 at 24 h", "setting": "[2]", "value": 70, "unit": "µM"}, {"measurement": "MFC50", "setting": "[3]", "value": 4, "unit": "mg/L"}, {"measurement": "MFC90", "setting": "[4]", "value": 8, "unit": "mg/L"}, {"measurement": "MFC", "setting": "[4]", "value": 6, "unit": "mg/L"}, {"measurement": "selectivity ratio", "setting": "[6]", "value": 13.5}, {"measurement": "selectivity ratio", "setting": "[7]", "value": 8.8}, {"measurement": "MFC", "setting": "[8]", "value": 2, "unit": "mg/L"}, {"measurement": "MIC", "setting": "[8]", "value": 2, "unit": "mg/L"}, {"measurement": "MIC", "setting": "[9]", "value": 2.1, "unit": "mg/L"}, {"measurement": "MIC50", "setting": "[9]", "value": 1, "unit": "mg/L"}, {"measurement": "MIC90", "setting": "[9]", "value": 4, "unit": "mg/L"}, {"measurement": "CC50 at 24 h", "setting": "[11]", "value": 108, "unit": "µM"}, {"measurement": "MIC", "setting": "[12]", "value": 4.3, "unit": "mg/L"}, {"measurement": "MIC50", "setting": "[12]", "value": 4, "unit": "mg/L"}, {"measurement": "MIC90", "setting": "[12]", "value": 8, "unit": "mg/L"}]}]}
